# Results from ChEMBL document CHEMBL4359831, “Chemoproteomics of an Indole-Based Quinone Epoxide Identifies Druggable Vulnerabilities in Vancomycin-Resistant Staphylococcus aureus” (J Med Chem, 2019).
# Active and inactive are the calls of the source. The calls are words filed in the database; no cut-off is given here.
# Assays:
# Enterococcus faecalis = experiment: Antibacterial activity against Enterococcus faecalis B3119 after 16 to 18 hrs by CLSI M07-A10 protocol based dilution method; format: functional
# Staphylococcus aureus [1] = experiment: Bactericidal activity against vancomycin-resistant Staphylococcus aureus HIP11714 at 10 times MIC measured up to 24 hrs by time kill assay; format: functional, organism-based
# Staphylococcus aureus [2] = experiment: Binding affinity to Staphylococcus aureus ATCC 29213 DAPDC at 10 uM in presence of 9-(Pent-4-yn-1-yl)-1a,10a-dihydro-2H-oxireno[2',3':4,5]-benzo[1,2-a]carbazole-2,10(9H)-dione after 1 hr by biotin-azide fluorescence dependent LC-MS/MS-based ABPP assay
# How it was run: (§1)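 Competitive LC–MS/MS ABPP on S. aureus soluble proteome. Pretreatment 1 h with DMSO, compound (10 μM), comparator (10 μM) or iodoacetamide (10 mM). Chase with alkyne probe (10 μM, 1 h), then Cu-catalysed click with biotin-azide and LC–MS/MS. Targets were proteins at ratio ≤0.1 versus DMSO in the compound and IAM groups and ~1 in the comparator group.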
# [3] = Selectivity index, ratio of CC50 for African green monkey Vero cells to MIC90 for Staphylococcus aureus ATCC 29213; format: toxicity; conditions: read-out: Selectivity Index
# [4] = L-cysteine reactivity in pH 7.4 phosphate buffer assessed as compound remaining at 100 uM incubated for 1 hr by HPLC analysis
# Staphylococcus aureus [5] = experiment: Antibacterial activity against vancomycin-resistant Staphylococcus aureus AIS100050 after 16 to 18 hrs by CLSI M07-A10 protocol based dilution method; format: functional
# Staphylococcus aureus [6] = experiment: Binding affinity to Staphylococcus aureus ATCC 29213 Hydroxyethylthiazole kinase at 10 uM in presence of 9-(Pent-4-yn-1-yl)-1a,10a-dihydro-2H-oxireno[2',3':4,5]-benzo[1,2-a]carbazole-2,10(9H)-dione after 1 hr by biotin-azide fluorescence dependent LC-MS/MS-based ABPP assay; how it was run: as §1
# Staphylococcus aureus [7] = experiment: Antibacterial activity against vancomycin-resistant Staphylococcus aureus 1002434 after 16 to 18 hrs by CLSI M07-A10 protocol based dilution method; format: functional
# Staphylococcus aureus [8] = experiment: Binding affinity to Staphylococcus aureus ATCC 29213 MarR family transcriptional regulator at 10 uM in presence of 9-(Pent-4-yn-1-yl)-1a,10a-dihydro-2H-oxireno[2',3':4,5]-benzo[1,2-a]carbazole-2,10(9H)-dione after 1 hr by biotin-azide fluorescence dependent LC-MS/MS-based ABPP assay; how it was run: as §1
# Staphylococcus aureus [9] = experiment: Antibacterial activity against Staphylococcus aureus ATCC 29213 after 16 to 18 hrs by CLSI M07-A10 protocol based dilution method; format: functional
# How it was run: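 MIC against ATCC 29213 determined by a previously described protocol; values in μg/mL.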
# [10] = Cytotoxicity against African green monkey Vero cells after 72 hrs by MTT assay; format: cell-based; conditions: chlorocebus sabaeus
# Staphylococcus aureus [11] = experiment: Binding affinity to Staphylococcus aureus ATCC 29213 Transcriptional regulator at 10 uM in presence of 9-(Pent-4-yn-1-yl)-1a,10a-dihydro-2H-oxireno[2',3':4,5]-benzo[1,2-a]carbazole-2,10(9H)-dione after 1 hr by biotin-azide fluorescence dependent LC-MS/MS-based ABPP assay; how it was run: as §1
# Staphylococcus aureus [12] = experiment: Binding affinity to Staphylococcus aureus ATCC 29213 Methionine aminopeptidase at 10 uM in presence of 9-(Pent-4-yn-1-yl)-1a,10a-dihydro-2H-oxireno[2',3':4,5]-benzo[1,2-a]carbazole-2,10(9H)-dione after 1 hr by biotin-azide fluorescence dependent LC-MS/MS-based ABPP assay; how it was run: as §1
# [13] = target: T1, Alkaline phosphatase synthesis transcriptional regulatory protein (Staphylococcus aureus) (UniProt W8TVM3); experiment: Binding affinity to Staphylococcus aureus ATCC 29213 Transcriptional regulator PhoP at 10 uM in presence of 9-(Pent-4-yn-1-yl)-1a,10a-dihydro-2H-oxireno[2',3':4,5]-benzo[1,2-a]carbazole-2,10(9H)-dione after 1 hr by biotin-azide fluorescence dependent LC-MS/MS-based ABPP assay; how it was run: as §1
# T1 sequence (whole entry): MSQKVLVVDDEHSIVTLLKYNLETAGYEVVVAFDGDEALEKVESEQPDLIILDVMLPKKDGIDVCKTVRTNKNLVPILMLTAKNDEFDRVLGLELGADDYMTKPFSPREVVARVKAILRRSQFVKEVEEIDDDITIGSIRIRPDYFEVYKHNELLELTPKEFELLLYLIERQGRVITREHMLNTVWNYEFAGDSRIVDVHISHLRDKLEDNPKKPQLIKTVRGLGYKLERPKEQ
# [14] = Chemical reactivity assessed as thiolated-adduct formation at 25 uM using 4-nitrobenzyl thiol after 1 hr by HPLC analysis; format: physicochemical
# Staphylococcus aureus [15] = experiment: Binding affinity to Staphylococcus aureus ATCC 29213 DNA polymerase III subunit beta at 10 uM in presence of 9-(Pent-4-yn-1-yl)-1a,10a-dihydro-2H-oxireno[2',3':4,5]-benzo[1,2-a]carbazole-2,10(9H)-dione after 1 hr by biotin-azide fluorescence dependent LC-MS/MS-based ABPP assay; how it was run: as §1
# Staphylococcus aureus [16] = experiment: Antibacterial activity against vancomycin-resistant Staphylococcus aureus SA-HIP-15178 after 16 to 18 hrs by CLSI M07-A10 protocol based dilution method; format: functional
# Staphylococcus aureus [17] = experiment: Antibacterial activity against vancomycin-resistant Staphylococcus aureus SA-HIP-11983 after 16 to 18 hrs by CLSI M07-A10 protocol based dilution method; format: functional
# Staphylococcus aureus [18] = experiment: Antibacterial activity against vancomycin-resistant Staphylococcus aureus HIP11714 after 16 to 18 hrs by CLSI M07-A10 protocol based dilution method; format: functional
# Staphylococcus aureus [19] = experiment: Binding affinity to Staphylococcus aureus ATCC 29213 Heme peroxidase at 10 uM in presence of 9-(Pent-4-yn-1-yl)-1a,10a-dihydro-2H-oxireno[2',3':4,5]-benzo[1,2-a]carbazole-2,10(9H)-dione after 1 hr by biotin-azide fluorescence dependent LC-MS/MS-based ABPP assay; how it was run: as §1
# Escherichia coli = experiment: Antibacterial activity against Escherichia coli ATCC 25922 after 16 to 18 hrs by CLSI M07-A10 protocol based dilution method; format: functional
# Staphylococcus aureus [20] = experiment: Antibacterial activity against vancomycin-resistant Staphylococcus aureus SA-HIP-14300 after 16 to 18 hrs by CLSI M07-A10 protocol based dilution method; format: functional
# Pseudomonas aeruginosa = experiment: Antibacterial activity against Pseudomonas aeruginosa ATCC 27853 after 16 to 18 hrs by CLSI M07-A10 protocol based dilution method; format: functional
smiles,measurement,setting,value
CC(C)n1c2ccccc2c2ccc3c(c21)C(=O)C1OC1C3=O (stereo not drawn),MIC,Enterococcus faecalis,64 µg/mL
same,Activity,Staphylococcus aureus [1],Active
same,Activity,Staphylococcus aureus [2],Active
same,selectivity ratio,[3],> 200
same,Activity,[4],34%
same,MIC,Staphylococcus aureus [5],0.5 µg/mL
same,Activity,Staphylococcus aureus [6],Active
same,MIC,Staphylococcus aureus [7],0.5 µg/mL
same,Activity,Staphylococcus aureus [8],Active
same,MIC,Staphylococcus aureus [9],0.125 to 0.5 µg/mL
same,CC50 at 72 h,[10],> 25 µg/mL
same,Activity,Staphylococcus aureus [11],Active
same,Activity,Staphylococcus aureus [12],Active
same,Activity,[13],Active
same,Activity,[14],Active
same,Activity,Staphylococcus aureus [15],Active
same,MIC,Staphylococcus aureus [16],0.5 µg/mL
same,MIC,Staphylococcus aureus [17],0.5 µg/mL
same,MIC,Staphylococcus aureus [18],0.5 µg/mL
same,Activity,Staphylococcus aureus [19],Active
same,MIC,Escherichia coli,64 µg/mL
same,MIC,Staphylococcus aureus [20],0.5 µg/mL
same,MIC,Pseudomonas aeruginosa,64 µg/mL
